Only some compounds are listed: those with a hit (about 0.89% of all), similar ones and a draw of the others.
Mdm2 ligase inh = blocks human Mdm2 ubiquitin ligase activity; Q00987; cell-based MDM2 ubiquitination luciferase reporter, 2 h; 0 = plate control, 100 = twice control, blank-subtracted; signal enhancement, % at 5 µM; 210,000 compounds, 0.11% hits;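 active means signal enhancement of 30% or more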;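 further: luminescence tracks abundance of the self-degrading MDM2-luciferase fusion protein; higher signal means inhibition of MDM2 E3 ligase activity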
Target sequence (Q00987 whole entry, looked up, the tested form may be a part): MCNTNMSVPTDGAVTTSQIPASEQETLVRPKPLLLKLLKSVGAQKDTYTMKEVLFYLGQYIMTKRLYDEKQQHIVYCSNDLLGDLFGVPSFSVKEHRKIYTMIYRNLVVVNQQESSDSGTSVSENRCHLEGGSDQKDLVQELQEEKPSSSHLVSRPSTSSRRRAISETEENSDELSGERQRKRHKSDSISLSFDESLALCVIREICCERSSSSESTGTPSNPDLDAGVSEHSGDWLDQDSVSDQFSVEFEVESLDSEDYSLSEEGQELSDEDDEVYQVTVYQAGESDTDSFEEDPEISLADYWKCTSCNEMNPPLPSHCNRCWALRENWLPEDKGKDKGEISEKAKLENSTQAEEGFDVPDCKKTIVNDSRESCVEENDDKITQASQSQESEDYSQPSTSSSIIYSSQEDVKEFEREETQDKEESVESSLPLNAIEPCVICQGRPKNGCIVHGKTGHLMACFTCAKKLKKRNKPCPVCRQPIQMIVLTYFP
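Test system: mammalian cells stably expressing self-ubiquitinating, self-degrading MDM2 E3–luciferase fusion; Amount: 2000 cells in each well; Medium: DMEM; Schedule: 4 h settle plus 2 h compound, 37 °C; Technique: SteadyLite luciferase luminescence after 15 min room-temperature reagent incubation; Benchmarks: plate control and blank wells.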
HSV replic up = increases HSV replication in cells. HSV replication augmentation in cells, fold increase. maximum fold increase. 220,000 compounds, 0.005% hits; in the data active means maximum fold increase above about 1.5; inconclusive means no clear call, values can overlap the other calls; tested in PC3 cells
zVAD death inh = L929 zVAD cell death inhibition; viability rescue, % at 10 µM; AID 1377; L929 zVAD necroptosis rescue, ATP luminescence, 24 h; with zVAD 60 µM; 220,000 compounds, 0.38% hits;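 active means activation, scaled between plate controls, above about 75%, limit read from the data; inactive means activation under that limit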;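 further: 0% = zVAD with DMSO and 100% = DMSO alone without zVAD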
TNF death inh = TNF-alpha cell death inhibition in Jurkat FADD-/- cells | Jurkat FADD-/- TNF necroptosis rescue, ATP luminescence, 24 h; 0 = TNF only, 100 = no-TNF cells | activation (protection from cell death), % at 10 µM | 220,000 compounds, 0.068% hits;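 active means activation, meaning protection from cell death, of at least 50% relative to plate controls; inactive means activation below 50%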;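 further: necroptosis triggered by 40 ng/mL TNF-alpha added together with compound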
E-sel TNF inh = TNF alpha driven E-selectin expression inhibition; AID 1246; inhibition, % at 2 µM; HUVEC TNFa-induced E-selectin immunofluorescence, high content; 120,000 compounds, 0.71% hits;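 active means inhibition above the batch mean plus 3 SD, and confirmed as a hit on visual image review, cut at about 43% in these data; inconclusive means passes the inhibition cutoff but fails visual image review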;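 further: 0% = TNF-stimulated DMSO wells and 100% = unstimulated control wells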
zVAD necrop conf = confirmed blocker of zVAD induced death in L929 cells; shares compounds with zVAD death inh; L929 zVAD-induced necroptosis rescue, ATP luminescence, 24 h; activation (protection from necroptosis), % at 10 µM; 760 compounds, 16% hits; AID 463117;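 active means mean protection from necroptosis of at least 50% over duplicate tests; inactive means mean protection below 50%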;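 further: 0% = cells with zVAD alone and 100% = vehicle cells without zVAD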
* hit, by the source's call; i = inactive; ? = inconclusive; · = no result shown.

SMILES	Mdm2 ligase inh	HSV replic up	zVAD death inh	TNF death inh	E-sel TNF inh	others
O=C1NC(=O)N(CCC2=CCCCC2)C(=O)/C1=C\c1cccs1	16.7	i	-0.6	0.9	-65.4
Cn1cccc1/C=C1\C(=O)NC(=O)N(CCC2=CCCCC2)C1=O	-1.9	i	0.1	-1.2	76.7*
CN(C)CC1CSCCC1(O)c1ccc(C(F)(F)F)cc1 (stereo not given)	-1.8	i	0.0	1.9	·
CC(C)N1C(=O)/C(=C/C=C/c2ccco2)C(=O)N(Cc2ccco2)C1=O	13.3	i	0.1	-23.7	31.6
COc1ccc(N2C(=O)/C(=C/C=C/c3ccccc3[N+](=O)[O-])C(=O)NC2=S)cc1	-18.8	i	0.9	-3.0	·
CCc1ccc(N2C(=O)NC(=O)/C(=C/c3cccn3CCOc3ccc(C(C)CC)cc3)C2=O)cc1 (stereo not given)	-14.6	i	-0.3	3.6	79.9*
CC(=O)OC(C)(C)/C=C/C(=O)[C@](C)(O)[C@H]1[C@H](O)C[C@@]2(C)[C@@H]3CC=C4[C@H](C[C@H](O)C(=O)C4(C)C)[C@]3(C)C(=O)C[C@]12C	·	i	29.2	-12.4	60.3*
O=C(Nc1nc(-c2ccccc2)c(-c2ccccc2)s1)c1ccc(S(=O)(=O)N(CCCl)CCCl)cc1	13.8	i	2.2	4.4	59.6*
Cc1ccc(NC(=O)c2cc(-c3ccccc3)n(CCCN3CCOCC3)c2C)cc1	-4.7	i	5.9	2.1	·
COC(=O)Nc1ccc(N=C(N)N[N+](=O)[O-])cc1	-9.7	i	3.4	1.4	-6.1
O=C(Nc1ccc(Cl)cc1)Nc1nccs1	-3.6	i	86.3*	-4.3	-2.1	zVAD necrop conf=7.3
Clc1cccc(C2NCc3ccccc3-n3cccc32)c1 (stereo not given)	8.7	i	-0.1	3.4	·
CC(=O)OC[C@]12CCC(C)=C[C@H]1O[C@@H]1[C@H](O)[C@@H](OC(C)=O)[C@@]2(C)[C@]12CO2	-87.9	i	95.5*	-24.0	·	zVAD necrop conf=81.7*
O=C(/C=C/c1ccccc1)c1c(O)n(CCc2ccccc2)c(=O)[nH]c1=O	-10.7	i	82.9*	-1.2	-2.2	zVAD necrop conf=0.9
O=C(/C=C/c1ccc2c(c1)OCO2)c1c(O)n(CCc2ccccc2)c(=O)[nH]c1=O	-11.3	i	-0.4	-4.6	·
CCCCC12CNCC(C)(CNC1)C2=O	2.6	i	0.2	1.3	100.0*
C/C1=C\[C@@H](C)C/C=C/[C@H]2[C@@H]3O[C@]3(C)[C@@H](C)[C@H]3[C@H](Cc4c[nH]c5ccccc45)NC(=O)[C@]32C(=O)/C=C/C(=O)[C@@H]1O	33.4*	i	29.9	-13.2	·
CC1=CC2/C=C(\C)CCC(O)C(O)/C=C/C(=O)C23C(=O)NC(CC(C)C)C3C1C (stereo not given)	4.1	i	63.2	-12.3	·
COc1ccc(C(=O)C2(C)N(O)C(C)C(c3cccs3)=[N+]2[O-])cc1 (stereo not given)	0.2	i	-0.1	-1.8	58.0*
N=c1c[n+](C2CCCCC2)[n-]o1	-6.4	i	5.8	1.0	·
O=c1[nH]c(=O)n(C2CCCCC2)c(O)c1/C=C/C=Nc1ccccc1	·	?	0.2	-2.1	·
C#CCN1C(=O)S/C(=C\c2ccc(N3CCOCC3)cc2C)C1=O	-11.1	i	-1.4	0.7	·
CN1C(=O)/C(=C/c2cccn2-c2ccc3ccccc3c2)C(=O)NC1=S	-7.4	i	-1.1	-14.3	79.0*
CCC1(C(=O)c2ccccc2)C2c3ccccc3OC(=O)C21C(C)=O (stereo not given)	-5.2	i	0.7	0.4	·
CN(C)CC1CSCCC1(O)c1ccc(Cl)cc1 (stereo not given)	-1.1	i	0.6	2.2	41.8*
SMILES	Mdm2 ligase inh	HSV replic up	zVAD death inh	TNF death inh	E-sel TNF inh	others
C=C1C(=O)O[C@@H]2C[C@@H](C)[C@@H]3C=CC(=O)[C@@]3(C)[C@@H](O)[C@H]12	53.0*	i	93.6*	52.7*	·
CCN1C(=O)C(=C/C=C/c2ccco2)C(=O)N(CC)C1=S	47.0*	?	0.7	-8.7	·
CC1C(c2cccs2)=[N+]([O-])C(C)(C(=O)c2ccc(Cl)cc2)N1O (stereo not given)	·	·	-0.3	-0.9	·
CCCCC1(CN2CCCC2=O)C(=O)NC(=O)NC1=O	-0.2	i	0.0	0.2	-21.8
CC1CN(c2cc([N+](=O)[O-])ccc2Cl)CC(C)N1 (stereo not given)	-23.2	i	-1.2	1.3	99.6*
CCN1CCN(Cc2cc(OC)c(OC)cc2[N+](=O)[O-])CC1	-1.9	i	-0.2	-2.0	100.0*
Nc1nonc1-n1nnc(C(=O)N/N=C/c2ccc(OCc3ccc(F)cc3)cc2)c1COc1ccccc1	·	i	-0.9	-0.3	·
